The values that follow come from ChEMBL document CHEMBL1134348, “Novel glucocorticoid antedrugs possessing a 17beta-(gamma-lactone) ring” (J Med Chem, 2001).

Where only a bound is given, the exact number is not on record here.

In general, half-life refers to how long it takes for the measured level to halve. Lower therefore signals fast loss. As a reminder, the IC50 is the concentration needed to halve the response being measured. A low value points to greater potency.

A short description of series [1]: (§1) % stability in human plasma after 60 minutes. The class given is ADME, organism-based. Particulars: plasma, read-out: Stability. Put shortly: (§2)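 Pooled heparinized plasma from 4 volunteers was incubated at 37 °C with test compound at a final concentration of 30 ug/mL, with DMSO-only controls. The reaction was stopped with 2 M citric acid at 10 and 60 min, with a zero-time sample. Supernatants were analysed by reversed-phase HPLC at 240 nm against an internal standard, in duplicate, and reported as % compound remaining.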

Series [2] in a line: (§3) % stability in human plasma after 10 minutes. In kind it is ADME, organism-based. Particulars: plasma, read-out: Stability. Put shortly:
as §2

Series [3] is described as follows: % stability in krebs buffer after 60 minutes. In kind it is physicochemical. To be noted: for remaining at 1 h: Krebs buffer, read-out: Stability; for Stability: buffer, 1 h. Put shortly:
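Test compound, at a final concentration of 30 ug/mL, was spiked into Krebs buffer at 37 °C for 60 min, then quenched with 2 M citric acid. Supernatant was analysed by reversed-phase HPLC with UV detection at 240 nm and an internal standard, in duplicate. The read-out was % compound remaining.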

The nature of series [4]: half life in human plasma. The class given is ADME, organism-based. Put shortly:
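Pooled heparinised plasma from 4 volunteers, stored at −20 °C; compound spiked to final 30 ug/mL at 37 °C. Half-life taken from additional time points in this incubation; reaction stopped with 2 M citric acid, samples frozen overnight and centrifuged. Supernatant analysed by reverse-phase HPLC with UV at 240 nm, internal standard dexamethasone or hydrocortisone; duplicates.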

Another series concerns the target T1, Glucocorticoid receptor (Homo sapiens, UniProt P04150).
T1 sequence (P04150 whole entry): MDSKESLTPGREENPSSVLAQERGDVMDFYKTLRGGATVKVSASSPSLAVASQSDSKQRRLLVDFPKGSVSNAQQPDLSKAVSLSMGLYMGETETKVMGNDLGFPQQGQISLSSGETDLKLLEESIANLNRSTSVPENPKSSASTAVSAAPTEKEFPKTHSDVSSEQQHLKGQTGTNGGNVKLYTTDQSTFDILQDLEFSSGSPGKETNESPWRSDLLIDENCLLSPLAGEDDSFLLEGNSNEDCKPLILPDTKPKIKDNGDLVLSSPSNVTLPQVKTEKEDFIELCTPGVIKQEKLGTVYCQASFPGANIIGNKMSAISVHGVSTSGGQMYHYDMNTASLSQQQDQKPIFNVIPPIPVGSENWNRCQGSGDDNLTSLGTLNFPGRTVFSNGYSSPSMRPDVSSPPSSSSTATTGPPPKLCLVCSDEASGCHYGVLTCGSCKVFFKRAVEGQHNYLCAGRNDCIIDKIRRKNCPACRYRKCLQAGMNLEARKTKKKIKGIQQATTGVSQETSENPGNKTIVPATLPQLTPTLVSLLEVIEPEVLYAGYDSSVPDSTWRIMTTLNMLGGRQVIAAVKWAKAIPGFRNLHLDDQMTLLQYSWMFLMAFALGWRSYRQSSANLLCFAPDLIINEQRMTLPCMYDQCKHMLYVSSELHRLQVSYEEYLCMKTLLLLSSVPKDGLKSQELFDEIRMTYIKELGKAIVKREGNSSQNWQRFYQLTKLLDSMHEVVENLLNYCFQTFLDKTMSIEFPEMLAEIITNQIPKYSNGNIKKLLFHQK
In words: Affinity for human glucocorticoid receptor.

Series [5] has as its system Rattus norvegicus. The series is described as follows: Inhibition of rat ear edema as percentage change in mean weight (71.65+/-2.81 mg) from control group of 72.25+/-2.24 mg at a 1.56 ug dose. The class given is functional.
Series [6] has as its system Rattus norvegicus. The series is described as follows: Inhibition of rat ear edema as percentage change in mean weight (54.84 +/- 2.18 mg) from control group of 72.25+/-2.24 mg at 10.00 ug dose. The class given is functional.
Series [7] relates to Rattus norvegicus. In words: Inhibition of rat ear edema as percentage change in mean weight (46.46+/-2.86 mg) from control group of 72.25+/-2.24 mg at 100 ug dose. The class given is functional.
The subject of series [8] is Rattus norvegicus. In words: Inhibition of rat ear edema as percentage change in mean weight (49.76+/-2.12 mg) from control group of 72.25+/-2.24 mg at 25.00 ug dose. The class given is functional.
In series [9] the test system is Rattus norvegicus. The series is described as follows: Inhibition of rat ear edema as percentage change in mean weight (55.94 +/- 3.31 mg) from control group of 72.25+/-2.24 mg at 6.25 ug dose. In kind it is functional.
The species entered for series [10] is Homo sapiens. The description is as §1. The class given is ADME, organism-based. To be noted: 1 h. Put shortly: as §2
For series [11], the species on record is Homo sapiens. The description is as §3. In kind it is ADME, organism-based. To be noted: 10 min. Put shortly:
as §2

For series [12], the system named is Rattus norvegicus. In words: Inhibition of rat ear edema as percentage change in mean weight (47.85+/-1.09 mg) from control group of 55.67+/-1.22 mg at 6.25 ug dose.
Series [13] deals with Rattus norvegicus. In words: Inhibition of rat ear edema as percentage change in mean weight (58.02+/-1.46 mg) from control group of 55.67+/-1.22 mg at 1.56 ug dose.
Series [14] relates to Rattus norvegicus. The series is described as follows: Inhibition of rat ear edema as percentage change in mean weight (47.21+/-1.28 mg) from control group of 55.67+/-1.22 mg at 25.00 ug dose.
The test system of series [15] is Rattus norvegicus. The series is described as follows: Inhibition of rat ear edema as percentage change in mean weight (43.03+/-1.19 mg) from control group of 55.67+/-1.22 mg at 100.00 ug dose.
The target in series [16] is T2, Glucocorticoid receptor (Rattus norvegicus) (UniProt P06536).
T2 sequence (whole entry): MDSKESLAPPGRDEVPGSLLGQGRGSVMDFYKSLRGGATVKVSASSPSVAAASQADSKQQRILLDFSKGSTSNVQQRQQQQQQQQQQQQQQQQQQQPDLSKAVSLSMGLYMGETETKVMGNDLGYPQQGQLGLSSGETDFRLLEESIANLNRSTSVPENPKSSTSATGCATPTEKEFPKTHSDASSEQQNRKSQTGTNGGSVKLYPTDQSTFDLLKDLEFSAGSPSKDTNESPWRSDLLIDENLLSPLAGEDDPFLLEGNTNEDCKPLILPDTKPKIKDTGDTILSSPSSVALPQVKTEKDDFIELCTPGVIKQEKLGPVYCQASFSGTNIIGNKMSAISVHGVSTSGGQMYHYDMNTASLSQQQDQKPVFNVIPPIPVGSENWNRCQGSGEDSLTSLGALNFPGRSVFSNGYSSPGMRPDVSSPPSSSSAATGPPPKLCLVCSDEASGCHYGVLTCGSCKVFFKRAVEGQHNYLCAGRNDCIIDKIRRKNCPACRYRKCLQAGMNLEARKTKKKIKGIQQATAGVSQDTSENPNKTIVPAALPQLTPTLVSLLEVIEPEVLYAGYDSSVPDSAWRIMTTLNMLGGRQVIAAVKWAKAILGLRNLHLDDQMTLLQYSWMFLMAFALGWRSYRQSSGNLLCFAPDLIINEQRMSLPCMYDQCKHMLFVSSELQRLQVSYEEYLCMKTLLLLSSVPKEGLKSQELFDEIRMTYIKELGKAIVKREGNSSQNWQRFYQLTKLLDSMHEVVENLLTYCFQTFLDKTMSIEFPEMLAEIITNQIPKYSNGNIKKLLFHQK
In words: Percentage reduction in thymus weight (248.99+/-23.19 mg) at 50 ug dose. The class given is functional.

As to `CCC[C@@H]1O[C@@H]2CC3C4C[C@H](F)C5=CC(=O)CC[C@]5(C)[C@@]4(F)[C@@H](O)C[C@]3(C)[C@]2(SCC2CCOC2=O)O1` (stereo partly specified), the remaining at 1 h in [1] and in series [3] was 100% throughout. Also, the remaining at 10 min in series [2] was 100%. In [4], this compound had a half-life of more than 240 min.

For `CCC[C@@H]1O[C@@H]2CC3C4C[C@H](F)C5=CC(=O)CC[C@]5(C)[C@@]4(F)[C@@H](O)C[C@]3(C)[C@]2(S[C@@H]2CCOC2=O)O1` (stereo partly specified), the results for the remaining at 1 h in series [1] and in series [3] were 0% and 91%, respectively. Also, on Glucocorticoid receptor, the midpoint of inhibition, the IC50, lay at 0.0064 µM. Further, the Decrease with Rattus norvegicus [5] is 0.83%; in the series on Rattus norvegicus [6] it was 24.1%; with Rattus norvegicus [7], 35.7%; in the series on Rattus norvegicus [8] it was 31.1%; in the series with Rattus norvegicus [9], 22.6%. In addition, the remaining at 10 min in [2] is 19%. Also, the half-life in [4] is 5 min.

On to `CCC[C@@H]1O[C@@H]2CC3C4C[C@H](F)C5=CC(=O)C=C[C@]5(C)[C@@]4(F)[C@@H](O)C[C@]3(C)[C@]2(S[C@@H]2CCOC2=O)O1` (stereo partly specified), for which the remaining at 1 h is 7% in [1] and 100% in series [3]. For the same compound, the remaining at 10 min in series [2] is 19%.

`CC1(C)O[C@@H]2CC3C4C[C@H](F)C5=CC(=O)C=C[C@]5(C)[C@@]4(F)[C@@H](O)C[C@]3(C)[C@]2(CC2CCOC2=O)O1` (single isomer, unassigned; isomer B): the figures for the remaining at 1 h in series [1] and in series [3] were 99% and 100%, respectively. The remaining at 10 min in series [2] came to 100%.

Consider `CC1(C)O[C@@H]2CC3C4C[C@H](F)C5=CC(=O)C=C[C@]5(C)[C@@]4(F)[C@@H](O)C[C@]3(C)[C@]2(CC2CCOC2=O)O1` (single isomer, unassigned; isomer A), for which the Stability in the series listed under Homo sapiens [10] stood at 100%.

For `CCC[C@@H]1O[C@@H]2CC3C4C[C@H](F)C5=CC(=O)C=C[C@]5(C)[C@@]4(F)[C@@H](O)C[C@]3(C)[C@]2(SC2CCOC2=O)O1` (stereo partly specified), the values for the remaining at 1 h in series [1] and in series [3] were 0% and 77%, respectively. Moreover, the remaining at 10 min in [2] was determined as 0%.

For the compound `CC1=C(SC2CCOC2=O)[C@@]2(C)C[C@H](O)[C@@]3(F)C(CCC4=CC(=O)C=C[C@@]43C)C2C1` (single isomer, unassigned; isomer A), the Stability is given as 13% in the series listed under Homo sapiens [10], 53% in the series filed under Homo sapiens [11] and 97% in series [3].

For `CCC[C@@H]1O[C@@H]2CC3C4C[C@H](F)C5=CC(=O)CC[C@]5(C)[C@@]4(F)[C@@H](O)C[C@]3(C)[C@]2(SC(CCO)C(=O)O)O1` (stereo partly specified), the IC50 against Glucocorticoid receptor was 0.4 µM.

For the compound `CCC[C@@H]1O[C@@H]2CC3C4C[C@H](F)C5=CC(=O)CC[C@]5(C)[C@@]4(F)[C@@H](O)C[C@]3(C)[C@]2(SC2COC(=O)C2)O1` (single isomer, unassigned; isomer B), the Stability amounted to 0% in the series filed under Homo sapiens [10] and 56% in the series filed under Homo sapiens [11]. The remaining at 1 h in series [3] was 100%.

Take `CC1(C)O[C@@H]2CC3C4C[C@H](F)C5=CC(=O)CC[C@]5(C)[C@@]4(F)[C@@H](O)C[C@]3(C)[C@]2(SC2CCOC2=O)O1` (stereo partly specified): the remaining at 1 h in series [1] is 0%; in series [3] it was 89%. Further, in series [2], the remaining at 10 min was 20%.

As for `CC1(C)O[C@@H]2CC3C4C[C@H](F)C5=CC(=O)CC[C@]5(C)[C@@]4(F)[C@@H](O)C[C@]3(C)[C@]2(S[C@@H]2CCOC2=O)O1` (stereo partly specified), the figures for the remaining at 1 h in series [1] and in series [3] were 0% and 92%, respectively. In series [2], the remaining at 10 min stood at 28%.

On to `CC1=C(SC2CCOC2=O)[C@@]2(C)C[C@H](O)[C@@]3(F)C(CCC4=CC(=O)C=C[C@@]43C)C2C1` (single isomer, unassigned; isomer B), for which the results for the remaining at 1 h in [1] and in series [3] were 8% and 98%, respectively. The compound further returned a Stability in the series filed under Homo sapiens [11] of 17%.

With `CC1(C)O[C@@H]2CC3C4C[C@H](F)C5=CC(=O)C=C[C@]5(C)[C@@]4(F)[C@@H](O)C[C@]3(C)[C@]2(S[C@@H]2CCOC2=O)O1` (stereo partly specified), the remaining at 1 h was 15% in series [1] and 90% in series [3]. Further, the IC50 against Glucocorticoid receptor is 0.0014 µM. For the same compound, the Decrease with Rattus norvegicus [12] was found to be 14%; with Rattus norvegicus [13], 0%; with Rattus norvegicus [14], 15.2%; with Rattus norvegicus [15], 22.7%. Besides, in [2], the remaining at 10 min stood at 45%.

`CCC[C@@H]1O[C@@H]2CC3C4C[C@H](F)C5=CC(=O)CC[C@]5(C)[C@@]4(F)[C@@H](O)C[C@]3(C)[C@]2(SC2COC(=O)C2)O1` (single isomer, unassigned; isomer A): the results for the Stability (in the series filed under Homo sapiens [10]; in the series filed under Homo sapiens [11]; in series [3]) were 19%, 28% and 99%, respectively.

On to `CCC[C@@H]1O[C@@H]2CC3C4C[C@H](F)C5=CC(=O)CC[C@]5(C)[C@@]4(F)[C@@H](O)C[C@]3(C)[C@]2(S[C@H]2CCOC2=O)O1` (stereo partly specified), for which the remaining at 1 h in [1] was found to be 0%; in series [3], 82%. In [2], the remaining at 10 min turned out to be 0%.

`CCCC1O[C@@H]2C[C@H]3[C@@H]4CCC5=CC(=O)C=C[C@]5(C)[C@H]4[C@@H](O)C[C@]3(C)[C@]2(C(=O)CO)O1` (stereo partly specified) displayed a Reduction in series [16] of 48%.

On to `CC1(C)O[C@@H]2CC3C4C[C@H](F)C5=CC(=O)C=C[C@]5(C)[C@@]4(F)[C@@H](O)C[C@]3(C)[C@]2(SC(CCO)C(=O)O)O1` (stereo partly specified), for which, on Glucocorticoid receptor, it took 0.289 µM to reach half-maximal inhibition (IC50).
